Assay results collected from several papers.
Compare with care: the assays were run in different laboratories.
Cell line: A549
Read-out: cell growth or viability

`CC(C)[C@@H]1NC(=O)[C@@H](CCCNC(=N)N)NC(=O)[C@H]([C@@H](C)O)NC(=O)[C@@H](CCCN)NC(=O)[C@H](Cc2ccccc2)NC(=O)[C@@H](Cc2ccc(O)cc2)NC1=O` has an IC50 of over 100 µM (ATP luminescence).
For `O=C(NO)Nc1nc2c(Cl)cc(Cl)cc2c(=O)n1-c1ccc(Cl)cc1`, the IC50 was over 200 µM (MTT; 48 h).
`O=C(NCc1ccccc1)Nc1nc2cc(-c3ccc4ncn(Cc5ccccc5)c(=O)c4c3)ccc2s1` has an IC50 of 3.13 µM (MTT; 72 h).
`COc1cc([C@@H]2c3cc4c(cc3[C@@H](O[C@@H]3O[C@@H]5CO[C@@H](C)O[C@H]5[C@H](O)[C@H]3O)[C@H]3COC(=O)[C@H]23)OCO4)cc(OC)c1O` has an IC50 of 14.3 µM (MTT; 48 h).
For `COc1cc(C2C3=C(Nc4nc(SC)[nH]c(=O)c42)c2ccccc2C3=O)ccc1O` (stereo not drawn), the IC50 was over 1000 µM (MTT; 72 h).
`NS(=O)(=O)c1ccc(-n2nc(-c3nnc(CCl)o3)cc2-c2ccccc2)cc1` has an IC50 of 22.3 µM (fluorescence; 48 h).
With `COc1cc([C@@H]2c3cc4c(cc3[C@@H](O[C@@H]3O[C@@H]5CO[C@@H](C)O[C@H]5[C@H](O)[C@H]3O)[C@H]3COC(=O)[C@H]23)OCO4)cc(OC)c1O` the IC50 was 0.3 µM (SRB; 72 h).
`Cc1cc(NS(=O)(=O)c2ccc(NC(=O)/C(C#N)=C/c3ccc(N4CCOCC4)cc3)cc2)no1` gave an IC50 of 109 µM (MTT; 48 h).
The IC50 of `COc1ccc(CNc2ccc(C(=O)O)cc2)cc1` is reported as over 100 µM (resazurin; 72 h).
With `CCCC(=O)Nc1ccc(-c2ccc3ncn(Cc4ccc(C)cc4)c(=O)c3c2)cn1` the IC50 was over 10 µM (CCK-8; 72 h).
For `O=C(Nc1ccc(F)cc1)Nc1nc2cc(-c3ccc4ncn(CCC5CCCCC5)c(=O)c4c3)ccc2s1`, the IC50 was 9.1 µM (MTT; 72 h).
`CN(C)c1ccc(Nc2nc(-c3ccncc3)nc3c2CC(N)CC3)cc1` (stereo not drawn) has an IC50 of 17.1 µM (MTT).
With `C/C(=N\NC(=O)/N=C(\C)c1c(O)c2ccccc2oc1=O)c1c(O)c2ccccc2oc1=O` the IC50 was 20.8 µM (MTT; 48 h).
For `COc1cc(C=NNC(=O)c2cc(-c3ccccc3)n(-c3ccc(S(N)(=O)=O)cc3)n2)cc(OC)c1OC`, the IC50 was 18.8 µM (fluorescence; 48 h).
`CC(=O)c1c(O)c2ccccc2oc1=O` gave an IC50 of 29.2 µM (MTT; 48 h).
The IC50 of `CCCCn1cnc2ccc(-c3ccc4sc(NC(=O)Nc5ccc(F)cc5)nc4c3)cc2c1=O` is reported as 1.27 µM (MTT; 72 h).
For `O=C(Nc1ccc(-c2ccc3ncn(Cc4ccccc4)c(=O)c3c2)cn1)C1CC1`, the IC50 was over 10 µM (CCK-8; 72 h).
The IC50 of `O=C(C=Cc1ccc(OCCCCOc2ccc(C=CC(=O)c3cccs3)cc2)cc1)c1cccs1` is reported as 232 µM (MTT; 48 h).
For `O=c1c2cc(Cl)cc(Cl)c2nc(NNc2cccc(Cl)c2)n1-c1ccccc1`, the IC50 was over 200 µM (MTT; 48 h).
The IC50 of `CCCC(C)C(=O)Nc1ccc(-c2ccc3ncn(CCC)c(=O)c3c2)cn1` (stereo not drawn) is reported as 9.85 µM (CCK-8; 72 h).
With `NNc1nc2ccc(Br)cc2c(=O)n1-c1ccc(Cl)cc1` the IC50 was 79.2 µM (MTT; 48 h).
With `COc1cccc(CNc2ccc(C(=O)O)cc2)c1O` the IC50 was over 100 µM (resazurin; 72 h).
`CC(C)[C@H](NC(=O)[C@H](Cc1c[nH]c2ccccc12)NC(=O)[C@H](Cc1c[nH]cn1)NC(=O)[C@H](CCCNC(=N)N)NC(=O)[C@H](CCCNC(=N)N)NC(=O)[C@H](Cc1c[nH]c2ccccc12)NC(=O)[C@H](Cc1c[nH]c2ccccc12)NC(=O)[C@H](Cc1c[nH]cn1)NC(=O)[C@H](Cc1c[nH]c2ccccc12)NC(=O)[C@H](CCCNC(=N)N)NC(=O)[C@@H](N)CCCCN)C(=O)N[C@H](C(=O)N[C@@H](Cc1c[nH]c2ccccc12)C(N)=O)C(C)C` gave an IC50 of 106 µM (MTT; 24 h).
`C/C(=N\C(=N)/N=C(\C)c1c(O)c2ccccc2oc1=O)c1c(O)c2ccccc2oc1=O` gave an IC50 of 66 µM (MTT; 48 h).
The IC50 of `O=C(NCCc1ccccc1)Nc1nc2cc(-c3ccc4ncn(CCN5CCOCC5)c(=O)c4c3)ccc2s1` is reported as 4.92 µM (MTT; 72 h).
For `COc1ccc(CNc2ccc(C(=O)O)cc2)cc1OC`, the IC50 was over 100 µM (resazurin; 72 h).
`NNc1nc2c(Cl)cc(Cl)cc2c(=O)n1-c1ccc(F)cc1` has an IC50 of 80 µM (MTT; 48 h).
`CCCn1cnc2ccc(-c3ccc(NC(=O)CC4CC4)nc3)cc2c1=O` has an IC50 of 2.65 µM (CCK-8; 72 h).
For `CC1CCC(C(C)C)C(OC2=C(Cl)C(=O)c3ccccc3C2=O)C1` (stereo not drawn), the IC50 was over 50 µg/mL (MTT; 24 h).
For `CC(C)CNC(=S)N/N=C/c1cccc2cc3ccccc3nc12`, the IC50 was over 50 µM (MTT; 48 h).
`OC1CCN(c2ccc(/C=N/NC(=S)Nc3ccc(Br)cc3)cc2)CC1` gave an IC50 of 1.85 µM (MTT; 24 h).
With `O=c1[nH]cc(F)c(=O)[nH]1` the IC50 was 11.8 µM (MTT; 48 h).
`CC(C)[C@@H]1NC(=O)[C@@H](CCCCN)NC(=O)[C@H]([C@@H](C)O)NC(=O)[C@@H](CCCN)NC(=O)[C@H](Cc2ccccc2)NC(=O)[C@@H](Cc2ccccc2)NC1=O` gave an IC50 of over 100 µM (ATP luminescence; 72 h).
For `O=C(N[C@@H](CSCc1nc2cc([N+](=O)[O-])ccc2[nH]1)C(=O)NO)c1ccccc1`, the IC50 was under 500 µM (MTT; 48 h).
`O=C(Nc1ccc(F)cc1)Nc1nc2cc(-c3ccc4ncn(CC(=O)N5CCOCC5)c(=O)c4c3)ccc2s1` gave an IC50 of over 20 µM (MTT; 72 h).
The IC50 of `O=C1/C(=C/c2ccc3ccccc3c2O)NC(=S)N1c1ccccc1` is reported as 5.2 µg/mL (MTT).
`CCCCn1cnc2ccc(-c3ccc(NC(=O)C4CCCC4)nc3)cc2c1=O` gave an IC50 of 4.58 µM (CCK-8; 72 h).
`NS(=O)(=O)c1ccc(-n2nc(-c3nnc(S)o3)cc2-c2ccccc2)cc1` gave an IC50 of 26.9 µM (fluorescence; 48 h).
`COC(=O)c1cc(C(C)=NNc2nc(-c3ccc(C)cc3)cs2)ccc1O` has an IC50 of 9.61 µM (MTT; 96 h).
The IC50 of `CCCn1cnc2ccc(-c3ccc(N4CCCCCCC4=O)nc3)cc2c1=O` is reported as over 10 µM (CCK-8; 72 h).
For `Cc1cccc(C)c1NC(=S)N/N=C/c1ccc(N2CCC(O)CC2)cc1`, the IC50 was 1.56 µM (MTT; 24 h).
With `CN1CCC(NC2CCc3[nH]c4c(C(N)=O)ccc(-c5ccccc5Cl)c4c3C2)CC1` (stereo not drawn) the IC50 was 0.0301 µM.
For `CN(C)CCn1cnc2ccc(-c3ccc4sc(NC(=O)Nc5ccc(F)cc5)nc4c3)cc2c1=O`, the IC50 was 0.98 µM (MTT; 72 h).
For `O=C(O)c1ccc(NCc2ccccc2)cc1`, the IC50 was over 100 µM (resazurin; 72 h).
`CCCCC(=O)Nc1ccc(-c2ccc3ncn(CCC)c(=O)c3c2)cn1` gave an IC50 of 0.11 µM (CCK-8; 72 h).
`O=C(O)c1ccc(NCc2cccc(C(F)(F)F)c2)cc1` has an IC50 of over 100 µM (resazurin; 72 h).
With `Cc1ccc(NC(=O)Nc2nc3cc(-c4ccc5ncn(Cc6ccccc6)c(=O)c5c4)ccc3s2)cc1` the IC50 was 7.61 µM (MTT; 72 h).
For `Cc1cccc(NC(=O)Cn2cc(COc3ncnc4[nH]cnc34)nn2)c1`, the IC50 was over 100 µM (MTT).
`O=C(Nc1ccc(F)cc1)Nc1nc2cc(-c3ccc4ncn(Cc5ccccc5)c(=O)c4c3)ccc2s1` gave an IC50 of 2.83 µM (MTT; 72 h).
The IC50 of `CCCCC(=O)Nc1ccc(-c2ccc3ncn(CCCC)c(=O)c3c2)cn1` is reported as 0.87 µM (CCK-8; 72 h).
With `OC1CCN(c2ccc(/C=N/NC(=S)Nc3ccccc3)cc2)CC1` the IC50 was 3.77 µM (MTT; 24 h).
